How the values were obtained:
[1] = organism: Cavia porcellus; test: Percent inhibition LTD4-induced contraction of guinea pig ileum at 3 uM of concentration; assay type: functional
Outline: (§1)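 Percent reduction of LTD4-induced contraction of isolated ileum from male Hartley guinea pigs (200-400 g). The antagonist was tested at the single concentration stated, and contraction was measured isometrically as grams of force.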

[2] = tested on: cysteinyl leukotriene receptor (Cavia porcellus); test: Inhibition of LTD4-induced contraction of guinea pig ileum.
[3] = tested on: Cavia porcellus; test: Bronchospastic activity to prevent increase in total pulmonary impedance (TPI) in guinea pig when administered intravenously; assay type: functional
Outline: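 Anesthetized male Hartley guinea pigs (200-400 g), body temperature kept normal on an isothermal pad. Total pulmonary impedance was recorded with pressure transducers. LTD4 was given iv as randomized doses to build dose-response curves. The antagonist was given intravenously.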

[4] = organism: Cavia porcellus; test: Percent inhibition LTD4-induced contraction of guinea pig ileum at 30 uM of concentration; assay type: functional; outline: as §1
[5] = organism: Cavia porcellus; test: Negative logarithm of compound concentration that reduced an LTD4-induced contraction of guinea pig ileum by 50%; assay type: functional
Outline: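 Ileum from male Hartley guinea pigs (200-400 g), with isometric tension recorded. Two, three or four antagonist concentrations were tested on a single ileum against a submaximal LTD4 contraction. The concentration giving 50% inhibition was extrapolated by linear regression and expressed as -log IC50.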

[6] = organism: Cavia porcellus; test: Percent inhibition LTD4-induced contraction of guinea pig ileum at 10 uM of concentration; assay type: functional; outline: as §1
[7] = organism: Cavia porcellus; test: Percent inhibition LTD4-induced contraction of guinea pig ileum at 1 uM of concentration; assay type: functional; outline: as §1

`CCCc1c(OCCCCCCCCCCCCc2nn[nH]n2)ccc(C(C)=O)c1O` gave an Inhibition [1] of 47%.

For `CCCc1c(OCCCCCC(=O)O)ccc(C(=O)CC)c1O`, the pKB [2] was 6.1.

With `CCCc1c(OCCCCCc2nn[nH]n2)ccc(C(C)=O)c1O` the Increase [3] was 25.6% and the pKB [2] was 6.6.

`C=CCc1c(OCCCCCC(=O)O)ccc(C(C)=O)c1O` showed an Inhibition [1] of 29%.

With `CCCc1c(OCC(=O)O)ccc(C(C)=O)c1O` the Inhibition [4] was 8%.

For `CCCc1c(OCCCCCCCC(=O)O)ccc(C(C)=O)c1O`, the IC50 [5] was 0.794 µM.

Compound `CCCc1c(OCCC(=O)O)ccc(C(C)=O)c1O` has an Inhibition [4] of 23%.

For `CCCc1c(OCCCCCC(=O)O)ccc(O)c1C(C)=O`, the Inhibition [6] was 0%.

In the case of `CCCc1c(OCCCCCCN2CCN(C)CC2)ccc(C(C)=O)c1O`, the IC50 [5] is reported as 5.01 µM.

With `CCCc1c(OCCCCCCCCCCc2nn[nH]n2)ccc(C(C)=O)c1O` the IC50 [5] was 3.16 µM.

For `CCCc1c(OCCCCCCCCCC(=O)O)ccc(C(C)=O)c1O`, the IC50 [5] was 0.794 µM.

With `CCCc1c(OCCCc2nnn[nH]2)ccc(C(C)=O)c1O` the Inhibition [7] was 15%.

Compound `CCCc1c(OCCCC(=O)O)ccc(C(C)=O)c1O` has an Inhibition [4] of 43%.

Work on `CCCc1c(OCCCCCC#N)ccc(C(C)=O)c1O` yielded an Inhibition [1] of 0%.

Work on `CCCc1c(OCCCCCCN(C)C)ccc(C(C)=O)c1O` yielded an IC50 [5] of 6.31 µM.

`CCCc1cc(C(C)=O)ccc1OCCCCCC(=O)O` gave an Inhibition [1] of 0%.

Work on `CCCc1c(OCCCCCCCCC(=O)O)ccc(C(C)=O)c1O` yielded a pKB [2] of 5.8.

`CCCc1c(OCCCCCCCCc2nn[nH]n2)ccc(C(C)=O)c1O` was tested, and the IC50 [5] was 0.316 µM.

`CCCc1c(OCCCCCCCCCc2nn[nH]n2)ccc(C(C)=O)c1O` gave an IC50 [5] of 0.251 µM.

`CCCc1c(OCCCCCC(=O)O)ccc(C(C)=O)c1O` gave a pKB [2] of 6.

Compound `CCCc1c(OCCCCc2nnn[nH]2)ccc(C(C)=O)c1O` [TOMELUKAST] has an Increase [3] of 2.2%.

`CCCc1c(OCCCCCCCc2nn[nH]n2)ccc(C(C)=O)c1O` gave a pKB [2] of 7.

Compound `CCCc1c(OCCCCCCN2CCOCC2)ccc(C(C)=O)c1O` has an IC50 [5] of 3.16 µM.

`CCCc1c(OCCCCCCO)ccc(C(C)=O)c1O` gave an IC50 [5] of 3.98 µM.

`CCCc1c(OCCCCCCC(=O)O)ccc(C(C)=O)c1O` showed a pKB [2] of 5.7.

In the case of `CCCc1c(OCc2nn[nH]n2)ccc(C(C)=O)c1O`, the Inhibition [4] is reported as 28%.

With `CC(=O)c1ccc(OCCCCCC(=O)O)cc1O` the Inhibition [1] was 11%.

In the case of `CCCc1c(OCCCCCCCCCCC(=O)O)ccc(C(C)=O)c1O`, the Inhibition [1] is reported as 79%.

In the case of `CCCc1c(OCCCCCCc2nn[nH]n2)ccc(C(C)=O)c1O`, the Increase [3] is reported as 27.1% and the pKB [2] is reported as 7.1.

`CCCc1c(OCCCCC(=O)O)ccc(C(C)=O)c1O` gave a pKB [2] of 5.8.

`CCCc1c(OCCCCCC(=O)O)ccc(C(=O)OC)c1O` showed an Inhibition [1] of 21%.

From ChEMBL document CHEMBL1123719, “Leukotriene receptor antagonists. 1. Synthesis and structure-activity relationships of alkoxyacetophenone derivatives” (J Med Chem, 1987)
